Measurements: ChEMBL document CHEMBL6134793, “Synthesis and structure-activity study of the antimicrobial lipopeptide brevibacillin” (RSC Med Chem, 2024)
Values after ≈ are worked out from the molar mass of the structure shown. Active and inactive are the calls of the source. The calls are words filed in the database; no cut-off is given here.

How the values were obtained:
[1] = system: Pseudomonas aeruginosa; test: Antimicrobial activity against Pseudomonas aeruginosa ATCC […] assessed as growth inhibition by microdilution assay; assay type: functional
Method in brief: (§1)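 Twofold serial microdilution of peptide (stocks 2 mg mL−1, diluted to 512 μg mL−1 in water with 10% DMSO) in strain medium, about 1 × 10^4 cfu per well. Media: TSB 20 h 37 °C (S. aureus, L. monocytogenes, B. subtilis, E. faecalis); LB 20 h 37 °C (P. aeruginosa, S. enterica, E. coli); Brucella 48 h 37 °C (C. coli). A595 read; MIC = lowest concentration with no visible growth; triplicate.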

[2] = Hemolytic activity in human erythrocytes at 256 ug/ml measured after 1 hr by absorbance based assay relative to control; assay type: toxicity, cell-based, Erythrocyte; conditions: at 256 µg/mL, read-out: Activity
Method in brief: (§2)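 Washed human donor erythrocytes at 1% hematocrit in PBS pH 7.4 exposed to twofold peptide dilutions (final 2–256 μg mL−1, up to 1% DMSO) for 1 h at 37 °C. After centrifugation, supernatant A405 read. % hemolysis relative to PBS (0%) and 1% Triton X-100 (100%). Triplicate; mean ± SEM.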

[3] = system: Enterococcus faecalis; test: Antimicrobial activity against Enterococcus faecalis ATCC 29212 assessed as growth inhibition by microdilution assay; assay type: functional; method in brief: as §1
[4] = Hemolytic activity in human erythrocytes at 128 ug/ml measured after 1 hr by absorbance based assay relative to control; assay type: toxicity, cell-based, Erythrocyte; conditions: at 128 µg/mL, read-out: Activity; method in brief: as §2
[5] = system: Clostridium perfringens; test: Antimicrobial activity against Clostridium perfringens ATCC 3628 assessed as growth inhibition by microdilution assay; assay type: functional
Method in brief: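 Broth microdilution: twofold serial peptide dilutions in reinforced clostridial medium (RCM), seeded with about 1 × 10^4 cfu per well, incubated 20 h at 37 °C. Working solution 512 μg mL−1 made from a 2 mg mL−1 stock in water with 10% DMSO. Growth read as absorbance at 595 nm. MIC taken as the lowest concentration giving complete inhibition of visible growth; run in triplicate.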

[6] = Cytotoxicity against human Caco-2 cells assessed as inhibition of cell viability incubated for 48 hrs by Cell Titer GLO assay; assay type: toxicity, cell-based
Method in brief: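 Caco-2 cells in DMEM with 10% FCS, seeded 25 000 per well, adhered overnight, then given peptide at 2–256 μg mL−1 in complete medium for 48 h at 37 °C, 5% CO2. Controls: cisplatin 125 μM; 0.1% DMSO medium. Viability by ATP luminescence (CellTiter-Glo) versus untreated cells; IC50 from dose–response; mean ± SEM of at least three independent experiments.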

[7] = system: Escherichia coli; test: Antimicrobial activity against Escherichia coli ATCC 25922 assessed as growth inhibition by microdilution assay; assay type: functional; method in brief: as §1
[8] = system: Campylobacter coli; test: Antimicrobial activity against Campylobacter coli ATCC 33559 assessed as growth inhibition by microdilution assay; assay type: functional; method in brief: as §1
[9] = system: Staphylococcus aureus; test: Antimicrobial activity against Staphylococcus aureus ATCC 6538 assessed as growth inhibition by microdilution assay; assay type: functional; method in brief: as §1
[10] = system: Bacillus subtilis; test: Antimicrobial activity against Bacillus subtilis ATCC 23957 assessed as growth inhibition by microdilution assay; assay type: functional; method in brief: as §1
[11] = system: Pseudomonas aeruginosa; test: Antimicrobial activity against Pseudomonas aeruginosa ATCC […] assessed as growth inhibition at 128 ug/ml by radial diffusion assay; assay type: functional, organism-based; conditions: dose 128.0 µg/ml
Method in brief: (§3)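 Agar well diffusion. Overnight cultures inoculated at 1% into 0.75% soft agar (TSB for S. aureus, LB for P. aeruginosa). Each well received 80 μL of peptide at 128 μg mL−1 in water with 10% DMSO; 10% DMSO served as negative control. Inhibition zone diameter scored after strain-specific incubation.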

[12] = Antimicrobial activity against Salmonella enterica serovar Newport ATCC 6962 assessed as growth inhibition by microdilution assay; assay type: functional, Salmonella enterica subsp. enterica serovar Newport; method in brief: as §1
[13] = system: Listeria monocytogenes; test: Antimicrobial activity against Listeria monocytogenes ATCC 19111 assessed as growth inhibition by microdilution assay; assay type: functional; method in brief: as §1
[14] = system: Staphylococcus aureus; test: Antimicrobial activity against Staphylococcus aureus ATCC 6538 assessed as growth inhibition at 128 ug/ml by radial diffusion assay; assay type: functional, organism-based; conditions: dose 128.0 µg/ml; method in brief: as §3
[15] = system: Campylobacter coli; test: Bacteriostatic activity against Campylobacter coli ATCC 33559 assessed as MBC/MIC ratio by microdilution assay; assay type: functional
Method in brief: (§4)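 MIC wells showing complete inhibition were sampled, 10 μL spread on agar and incubated 48 h under strain conditions; MBC = lowest concentration giving no growth on agar. MIC by broth microdilution (TSB 20 h 37 °C for S. aureus; Brucella 48 h 37 °C for C. coli). Triplicate.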

[16] = system: Campylobacter coli; test: Bacteriostatic activity against Campylobacter coli ATCC 33559 measured after 48 hrs by microdilution assay; assay type: functional, organism-based; method in brief: as §4
[17] = system: Staphylococcus aureus; test: Bactericidal activity against Staphylococcus aureus ATCC 6538 measured after 48 hrs by microdilution assay; assay type: functional, organism-based; method in brief: as §4

| SMILES | MIC [1] | hemolysis at 1 h, 256 ug/ml [2] | MIC [3] | hemolysis at 1 h, 128 ug/ml [4] | MIC [5] | IC50 at 48 h [6] | MIC [7] | MIC [8] | MIC [9] | MIC [10] | growth inhibition (qualitative call) [11] | MIC [12] | MIC [13] | growth inhibition (qualitative call) [14] | Ratio [15] | Activity [16] | Activity [17] |
| --- | --- | --- | --- | --- | --- | --- | --- | --- | --- | --- | --- | --- | --- | --- | --- | --- | --- |
| CC[C@H](NC(=O)[C@@H](NC(C)=O)[C@@H](C)CC)C(=O)N[C@@H](CC(C)C)C(=O)N[C@H](CCCN)C(=O)N[C@H](C(=O)N[C@H](C(=O)N[C@H](C(=O)N[C@H](CCCCN)C(=O)N[C@H](C(=O)N[C@H](C(=O)N[C@@H](CCCCN)C(=O)N[C@H](Cc1ccc(O)cc1)C(=O)N[C@@H](CC(C)C)C(=O)N[C@H](C(N)=O)C(C)C)C(C)C)C(C)C)C(C)C)[C@@H](C)CC)[C@@H](C)CC | > 128 µg/mL | 38.2% | > 128 µg/mL | 23.3% | > 128 µg/mL | 14.9 µg/mL (≈ 9.08 µM) | > 128 µg/mL | > 128 µg/mL | > 128 µg/mL | > 128 µg/mL | inactive | > 128 µg/mL | > 128 µg/mL | inactive | – | – | – |
| CC[C@H](NC(=O)[C@@H](O)[C@@H](C)CC)C(=O)N[C@@H](CC(C)C)C(=O)N[C@H](CCCN)C(=O)N[C@H](C(=O)N[C@H](C(=O)N[C@H](C(=O)N[C@H](CCCCN)C(=O)N[C@H](C(=O)N[C@H](C(=O)N[C@@H](CCCCN)C(=O)N[C@H](Cc1ccc(O)cc1)C(=O)N[C@@H](CC(C)C)C(=O)N[C@H](CO)C(C)C)C(C)C)C(C)C)C(C)C)[C@@H](C)CC)[C@@H](C)CC | 1 µg/mL | 58.7% | 2 µg/mL | 15.5% | 2 µg/mL | 10 µg/mL (≈ 6.3 µM) | > 128 µg/mL | 4 µg/mL | 1 µg/mL | 1 µg/mL | Not active; Exhibited Small Decrease In Activity | > 128 µg/mL | 0.5 µg/mL | Not active; Exhibited Small Decrease In Activity | 8 | – | – |
| C/C=C(/NC(=O)[C@@H](O)[C@@H](C)CC)C(=O)N[C@@H](CC(C)C)C(=O)N[C@H](CCCN)C(=O)N[C@H](C(=O)N[C@H](C(=O)N[C@H](C(=O)N[C@H](CCCCN)C(=O)N[C@H](C(=O)N[C@H](C(=O)N[C@@H](CCCCN)C(=O)N[C@H](Cc1ccc(O)cc1)C(=O)N[C@@H](CC(C)C)C(=O)N[C@H](CO)C(C)C)C(C)C)C(C)C)C(C)C)[C@@H](C)CC)[C@@H](C)CC | 1 µg/mL | 25.2% | 4 µg/mL | 9.6% | 4 µg/mL | 10.9 µg/mL (≈ 6.88 µM) | 32 µg/mL | 8 µg/mL | 2 µg/mL | 1 µg/mL | Active | 64 µg/mL | 2 µg/mL | Active | – | Active | Active |
| C/C=C(/NC(=O)[C@@H](O)[C@@H](C)CC)C(=O)N[C@@H](CC(C)C)C(=O)N[C@H](CCCN)C(=O)N[C@H](C(=O)N[C@H](C(=O)N[C@H](C(=O)N[C@H](CCCCN)C(=O)N[C@H](C(=O)N[C@H](C(=O)N[C@@H](CCCCN)C(=O)N[C@H](Cc1ccc(O)cc1)C(=O)N[C@@H](CC(C)C)C(=O)N[C@H](C(N)=O)C(C)C)C(C)C)C(C)C)C(C)C)[C@@H](C)CC)[C@@H](C)CC | 4 µg/mL | 30.1% | 16 µg/mL | 11.8% | 16 µg/mL | 16.6 µg/mL (≈ 10.4 µM) | > 128 µg/mL | > 128 µg/mL | 8 µg/mL | 4 µg/mL | Not active; Exhibited Small Decrease In Activity | > 128 µg/mL | 2 µg/mL | Not active; Exhibited Small Decrease In Activity | – | – | – |
